Reference: ChEMBL document CHEMBL2086221, “Armeniaspiroles, a new class of antibacterials: Antibacterial activities and total synthesis of 5-chloro-Armeniaspirole A” (Bioorg Med Chem Lett, 2012)
Values after ≈ are worked out from the molar mass of the structure shown. Active and inactive are the calls of the source. No cut-off for these calls is given here.

Key:
Enterococcus faecium [1] = assay: Bacteriostatic activity against vancomycin-resistant Enterococcus faecium DSM 17050 by time kill study; type: functional, organism-based
Escherichia coli [2] = assay: Bacteriostatic activity against Escherichia coli ATCC 35218 expressing LacR by time kill study; type: functional, organism-based
Pseudomonas aeruginosa [3] = assay: Bacteriostatic activity against Pseudomonas aeruginosa ATCC 27853 by time kill study; type: functional, organism-based
Staphylococcus aureus [4] = assay: Antibacterial activity against methicillin-resistant Staphylococcus aureus ATCC 33592 at >1 ug/mL after 48 hrs; type: functional, organism-based
Streptococcus pneumoniae [5] = assay: Antibacterial activity against penicillin-resistant Streptococcus pneumoniae DSM 11865 at >1 ug/mL after 48 hrs; type: functional, organism-based
Enterococcus faecium [6] = assay: Antibacterial activity against vancomycin-resistant Enterococcus faecium DSM 17050 at >1 ug/mL after 48 hrs; type: functional, organism-based
Escherichia coli [7] = assay: Antibacterial activity against Escherichia coli ATCC 35218 expressing LacR at >1 ug/mL after 48 hrs; type: functional, organism-based
Pseudomonas aeruginosa [8] = assay: Antibacterial activity against Pseudomonas aeruginosa ATCC 27853 at >1 ug/mL after 48 hrs; type: functional, organism-based
Staphylococcus aureus [9] = assay: Bacteriostatic activity against methicillin-resistant Staphylococcus aureus ATCC 33592 by time kill study in presence of fetal calf serum; type: functional, organism-based
Streptococcus pneumoniae [10] = assay: Bacteriostatic activity against penicillin-resistant Streptococcus pneumoniae DSM 11865 by time kill study in presence of fetal calf serum; type: functional, organism-based
Enterococcus faecium [11] = assay: Bacteriostatic activity against vancomycin-resistant Enterococcus faecium DSM 17050 by time kill study in presence of fetal calf serum; type: functional, organism-based
Escherichia coli [12] = assay: Bacteriostatic activity against Escherichia coli ATCC 35218 expressing LacR by time kill study in presence of fetal calf serum; type: functional, organism-based
Pseudomonas aeruginosa [13] = assay: Bacteriostatic activity against Pseudomonas aeruginosa ATCC 27853 by time kill study in presence of fetal calf serum; type: functional, organism-based
Streptococcus pneumoniae [14] = assay: Antibacterial activity against penicillin-resistant Streptococcus pneumoniae DSM 11865; type: functional; conditions: Streptococcus pneumoniae, DSM 11865
Staphylococcus aureus [15] = assay: Antibacterial activity against methicillin-resistant Staphylococcus aureus ATCC 33592; type: functional; conditions: Staphylococcus aureus, ATCC 33592
Enterococcus faecium [16] = assay: Antibacterial activity against vancomycin-resistant Enterococcus faecium DSM 17050; type: functional; conditions: Enterococcus faecium, DSM 17050
Escherichia coli [17] = assay: Antibacterial activity against Escherichia coli ATCC 35218 expressing LacR; type: functional
Pseudomonas aeruginosa [18] = assay: Antibacterial activity against Pseudomonas aeruginosa ATCC 27853; type: functional
[19] = Solubility of the compound in PBS buffer at pH 7.4; type: physicochemical
[20] = Chemical stability of the compound in PBS buffer up to 24 hrs at pH 7.4; type: physicochemical; conditions: pH 7.4, 24 h
[21] = Drug degradation in PBS buffer over 24 hrs in presence of GSH; type: physicochemical; conditions: PBS buffer with GSH; read-out: Drug degradation
How it was run: (§1)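 Parent compound incubated in PBS buffer with 10 mM GSH or 10 mM i-BuNH2 for 24 h; read-out is the decrease in parent compound concentration over that period.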

[22] = Drug degradation in PBS buffer over 24 hrs in presence of i-BuNH2; type: physicochemical; conditions: PBS buffer with i-BuNH2; read-out: Drug degradation; how it was run: as §1
Cytochrome P450 3A4 = Cytochrome P450 3A4 (Homo sapiens, UniProt P08684); assay: Inhibition of CYP3A4; type: ADME
Sequence of Cytochrome P450 3A4 (P08684 whole entry): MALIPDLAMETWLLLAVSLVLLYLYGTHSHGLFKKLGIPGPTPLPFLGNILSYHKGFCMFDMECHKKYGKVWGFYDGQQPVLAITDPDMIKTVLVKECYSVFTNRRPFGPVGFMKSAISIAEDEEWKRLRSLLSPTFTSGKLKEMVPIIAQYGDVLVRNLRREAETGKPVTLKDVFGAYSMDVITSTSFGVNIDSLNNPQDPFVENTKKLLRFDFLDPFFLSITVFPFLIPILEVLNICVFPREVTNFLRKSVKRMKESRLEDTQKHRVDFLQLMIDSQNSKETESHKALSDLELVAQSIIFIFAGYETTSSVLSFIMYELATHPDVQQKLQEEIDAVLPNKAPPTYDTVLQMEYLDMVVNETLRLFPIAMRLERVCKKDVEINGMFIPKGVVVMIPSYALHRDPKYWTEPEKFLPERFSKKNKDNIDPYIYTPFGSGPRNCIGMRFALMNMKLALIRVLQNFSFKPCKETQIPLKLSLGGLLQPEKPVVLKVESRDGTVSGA

Cytochrome P450 2D6 = Cytochrome P450 2D6 (Homo sapiens, UniProt P10635); assay: Inhibition of CYP2D6; type: ADME
Sequence of Cytochrome P450 2D6 (P10635 whole entry): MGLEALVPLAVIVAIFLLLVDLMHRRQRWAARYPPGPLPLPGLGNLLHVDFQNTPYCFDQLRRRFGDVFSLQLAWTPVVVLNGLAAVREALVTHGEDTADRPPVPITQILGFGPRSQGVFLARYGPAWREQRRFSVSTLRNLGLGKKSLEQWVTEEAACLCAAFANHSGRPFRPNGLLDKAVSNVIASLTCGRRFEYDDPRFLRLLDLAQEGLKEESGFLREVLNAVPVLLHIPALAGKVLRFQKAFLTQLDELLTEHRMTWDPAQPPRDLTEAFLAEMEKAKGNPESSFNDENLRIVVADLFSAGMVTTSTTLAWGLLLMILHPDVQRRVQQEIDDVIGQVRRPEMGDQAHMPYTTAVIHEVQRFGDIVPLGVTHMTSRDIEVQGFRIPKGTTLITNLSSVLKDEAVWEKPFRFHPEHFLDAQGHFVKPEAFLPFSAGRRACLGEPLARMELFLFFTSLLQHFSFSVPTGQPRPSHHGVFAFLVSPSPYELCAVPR

hERG (KCNH2) = hERG (KCNH2) (Homo sapiens, UniProt Q12809); assay: Inhibition of human ERG at 10 uM
Sequence of hERG (KCNH2) (Q12809 whole entry): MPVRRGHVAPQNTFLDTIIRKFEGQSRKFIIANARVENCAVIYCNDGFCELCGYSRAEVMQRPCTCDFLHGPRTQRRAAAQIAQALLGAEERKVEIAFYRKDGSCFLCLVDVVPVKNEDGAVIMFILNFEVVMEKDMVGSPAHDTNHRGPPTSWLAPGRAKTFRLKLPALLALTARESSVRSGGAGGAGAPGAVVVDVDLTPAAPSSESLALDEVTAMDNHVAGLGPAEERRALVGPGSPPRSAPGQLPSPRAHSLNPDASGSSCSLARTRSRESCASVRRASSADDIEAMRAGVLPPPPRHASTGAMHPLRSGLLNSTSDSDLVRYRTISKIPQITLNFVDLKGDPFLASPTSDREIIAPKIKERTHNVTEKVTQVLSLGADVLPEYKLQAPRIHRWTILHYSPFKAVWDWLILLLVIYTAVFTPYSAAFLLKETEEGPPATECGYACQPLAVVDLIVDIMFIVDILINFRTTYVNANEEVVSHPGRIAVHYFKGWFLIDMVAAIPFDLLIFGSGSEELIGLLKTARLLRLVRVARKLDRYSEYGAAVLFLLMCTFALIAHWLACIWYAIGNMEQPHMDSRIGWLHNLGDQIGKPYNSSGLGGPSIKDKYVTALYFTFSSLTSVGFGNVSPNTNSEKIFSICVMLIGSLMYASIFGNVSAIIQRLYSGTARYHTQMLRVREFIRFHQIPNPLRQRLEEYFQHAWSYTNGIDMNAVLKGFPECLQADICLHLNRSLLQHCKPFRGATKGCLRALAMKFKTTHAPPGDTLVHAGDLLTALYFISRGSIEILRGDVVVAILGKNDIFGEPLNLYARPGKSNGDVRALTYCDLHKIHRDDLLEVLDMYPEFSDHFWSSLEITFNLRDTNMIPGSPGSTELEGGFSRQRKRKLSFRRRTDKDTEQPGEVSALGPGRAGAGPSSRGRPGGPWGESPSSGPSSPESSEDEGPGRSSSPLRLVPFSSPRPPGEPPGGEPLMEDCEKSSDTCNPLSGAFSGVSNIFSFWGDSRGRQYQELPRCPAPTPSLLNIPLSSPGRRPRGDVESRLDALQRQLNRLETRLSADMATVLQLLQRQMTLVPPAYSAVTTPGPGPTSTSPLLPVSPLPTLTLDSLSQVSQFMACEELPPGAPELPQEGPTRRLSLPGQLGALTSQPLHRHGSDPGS

[23] = Clearance in Swiss mouse at 7.5 mg/kg, iv; type: ADME, organism-based; parameters: dose 7.5 mg/kg, route intravenous; conditions: in vivo
How it was run: (§2)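 Male Swiss mice dosed 7.5 mg/kg iv; plasma pharmacokinetics gave clearance, steady-state volume of distribution, Cmax and plasma half-life.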

[24] = Volume of distribution at steady state in Swiss mouse at 7.5 mg/kg, iv; type: ADME, organism-based; parameters: dose 7.5 mg/kg, route intravenous; conditions: in vivo, read-out: Vdss; how it was run: as §2
[25] = Cmax in Swiss mouse at 7.5 mg/kg, iv; type: ADME, organism-based; parameters: dose 7.5 mg/kg, route intravenous; conditions: in vivo; how it was run: as §2
[26] = Half life in Swiss mouse plasma at 7.5 mg/kg, iv; type: ADME, organism-based; parameters: dose 7.5 mg/kg, route intravenous; how it was run: as §2
Staphylococcus aureus [27] = assay: Antibacterial activity against methicillin-resistant Staphylococcus aureus ATCC 33592 infected in mouse assessed as host survival at 20 mg/kg/day, sc relative to control; type: functional; conditions: ATCC 33592, sc, route subcutaneous
How it was run: (§3)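 Mice with MRSA ATCC33592 septicemia were dosed sc at 20, 40 or 80 mg/kg/d in 5% ethanol/5% Solutol/Tris-NaCl buffer pH 9. Survival was scored in six animals per group, and log reduction of blood bacteremia in five animals per group. Results are given as mean ± sem against the vehicle-treated group (P < 0.05 or P < 0.001).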

Staphylococcus aureus [28] = assay: Antibacterial activity against methicillin-resistant Staphylococcus aureus ATCC 33592 infected in mouse assessed as host survival at 40 mg/kg/day, sc relative to control; type: functional; conditions: ATCC 33592, sc, route subcutaneous; how it was run: as §3
Staphylococcus aureus [29] = assay: Antibacterial activity against methicillin-resistant Staphylococcus aureus ATCC 33592 infected in mouse assessed as host survival at 80 mg/kg/day, sc relative to control; type: functional; conditions: ATCC 33592, sc, route subcutaneous; how it was run: as §3
Staphylococcus aureus [30] = assay: Antibacterial activity against methicillin-resistant Staphylococcus aureus ATCC 33592 infected in mouse assessed as host survival at 3 mg/kg/day, iv relative to control; type: functional
Staphylococcus aureus [31] = assay: Antibacterial activity against methicillin-resistant Staphylococcus aureus ATCC 33592 infected in mouse assessed as host survival at 10 mg/kg/day, iv relative to control; type: functional
Staphylococcus aureus [32] = assay: Antibacterial activity against methicillin-resistant Staphylococcus aureus ATCC 33592 infected in mouse assessed as host survival at 15 mg/kg/day, iv relative to control; type: functional
Staphylococcus aureus [33] = assay: Antibacterial activity against methicillin-resistant Staphylococcus aureus ATCC 33592 infected in mouse assessed as log reduction in bacteremia at 20 mg/kg/day, sc relative to control; type: functional; conditions: route subcutaneous; how it was run: as §3
Staphylococcus aureus [34] = assay: Antibacterial activity against methicillin-resistant Staphylococcus aureus ATCC 33592 infected in mouse assessed as log reduction in bacteremia at 40 mg/kg/day, sc relative to control; type: functional; conditions: route subcutaneous; how it was run: as §3
Staphylococcus aureus [35] = assay: Antibacterial activity against methicillin-resistant Staphylococcus aureus ATCC 33592 infected in mouse assessed as log reduction in bacteremia at 80 mg/kg/day, sc relative to control; type: functional; conditions: route subcutaneous; how it was run: as §3
Staphylococcus aureus [36] = assay: Antibacterial activity against methicillin-resistant Staphylococcus aureus ATCC 33592 infected in mouse assessed as log reduction in bacteremia at 3 mg/kg/day, iv relative to control; type: functional
Staphylococcus aureus [37] = assay: Antibacterial activity against methicillin-resistant Staphylococcus aureus ATCC 33592 infected in mouse assessed as log reduction in bacteremia at 10 mg/kg/day, iv relative to control; type: functional
Staphylococcus aureus [38] = assay: Antibacterial activity against methicillin-resistant Staphylococcus aureus ATCC 33592 infected in mouse assessed as log reduction in bacteremia at 15 mg/kg/day, iv relative to control; type: functional
Staphylococcus aureus [39] = assay: Antibacterial activity against methicillin-resistant Staphylococcus aureus ATCC 33592 infected in iv dosed mouse assessed as increase in host survival; type: functional, organism-based
Staphylococcus aureus [40] = assay: Antibacterial activity against methicillin-resistant Staphylococcus aureus ATCC 33592 infected in iv dosed mouse assessed as decrease in bacteremia; type: functional, organism-based

Question: For `CCCCCCc1c(O)c(Cl)cc2c1O[C@]1(C2=O)C(Cl)=C(Cl)C(=O)N1C` (stereo in doubt; form 2), which Activity (Enterococcus faecium [1]) is on record?
Answer: The Activity was “Dose-dependent effect”.

Question: What about the Activity (Escherichia coli [2]) of the same compound?
Answer: The Activity was “Dose-dependent effect”.

Question: And the Activity (Pseudomonas aeruginosa [3])?
Answer: Its Activity is “Dose-dependent effect”.

Question: And the Activity (Staphylococcus aureus [4])?
Answer: The Activity was “Active”.

Question: What about the Activity (Streptococcus pneumoniae [5]) of the same compound?
Answer: Its Activity is “Active”.

Question: What about the Activity (Enterococcus faecium [6]) of the same compound?
Answer: Its Activity is “Active”.

Question: And the Activity (Escherichia coli [7])?
Answer: Its Activity is “Active”.

Question: And the Activity (Pseudomonas aeruginosa [8])?
Answer: Its Activity is “Active”.

Question: What about the Activity (Staphylococcus aureus [9]) of the same compound?
Answer: Its Activity is “inactive”.

Question: And the Activity (Streptococcus pneumoniae [10])?
Answer: The Activity was “inactive”.

Question: What about the Activity (Enterococcus faecium [11]) of the same compound?
Answer: Its Activity is “inactive”.

Question: What about the Activity (Escherichia coli [12]) of the same compound?
Answer: Its Activity is “inactive”.

Question: What about the Activity (Pseudomonas aeruginosa [13]) of the same compound?
Answer: The Activity was “inactive”.

Question: With `CCCCCCc1c(O)ccc2c1O[C@]1(C2=O)C(Cl)=C(Cl)C(=O)N1C` [ARMENIASPIROLE A] as the compound, how does the IC80 (Streptococcus pneumoniae [14]) read?
Answer: The IC80 was 2.3 µM.

Question: And the IC80 (Staphylococcus aureus [15])?
Answer: The IC80 was 0.125 µM.

Question: And the IC80 (Enterococcus faecium [16])?
Answer: Its IC80 is 8.2 µM.

Question: What about the IC80 (Escherichia coli [17]) of the same compound?
Answer: Its IC80 is > 30 µM.

Question: And the IC80 (Pseudomonas aeruginosa [18])?
Answer: Its IC80 is > 30 µM.

Question: And the solubility [19]?
Answer: Its solubility is 25 µg/mL (≈ 65.1 µM).

Question: What about the Stability [20] of the same compound?
Answer: Its Stability is “Stable”.

Question: What about the degraded at 24 h [21] of the same compound?
Answer: The degraded at 24 h was 30%.

Question: What about the degraded at 24 h [22] of the same compound?
Answer: Its degraded at 24 h is < 10%.

Question: What about the Activity (Staphylococcus aureus [4]) of the same compound?
Answer: Its Activity is “Active”.

Question: What about the Activity (Streptococcus pneumoniae [5]) of the same compound?
Answer: The Activity was “Active”.

Question: And the Activity (Enterococcus faecium [6])?
Answer: The Activity was “Active”.

Question: What about the Activity (Escherichia coli [7]) of the same compound?
Answer: Its Activity is “Active”.

Question: What about the Activity (Pseudomonas aeruginosa [8]) of the same compound?
Answer: Its Activity is “Active”.

Question: What about the IC50 (Cytochrome P450 3A4) of the same compound?
Answer: The IC50 was > 10 µM.

Question: And the IC50 (Cytochrome P450 2D6)?
Answer: Its IC50 is > 10 µM.

Question: And the inhibition at 10 µM (hERG (KCNH2))?
Answer: The inhibition at 10 µM was < 35%.

Question: What about the clearance [23] of the same compound?
Answer: The clearance was 20 mL/min/kg.

Question: What about the Vd [24] of the same compound?
Answer: Its Vd is 2.4 L/kg.

Question: What about the Cmax [25] of the same compound?
Answer: The Cmax was 27400 ng/mL.

Question: What about the half-life [26] of the same compound?
Answer: The half-life was 3 h.

Question: And the survival at 20 mg/kg/day (Staphylococcus aureus [27])?
Answer: Its survival at 20 mg/kg/day is 0%.

Question: And the survival at 40 mg/kg/day (Staphylococcus aureus [28])?
Answer: The survival at 40 mg/kg/day was 50%.

Question: And the survival at 80 mg/kg/day (Staphylococcus aureus [29])?
Answer: Its survival at 80 mg/kg/day is 50%.

Question: What about the survival at 3 mg/kg/day (Staphylococcus aureus [30]) of the same compound?
Answer: The survival at 3 mg/kg/day was 0%.

Question: And the survival at 10 mg/kg/day (Staphylococcus aureus [31])?
Answer: Its survival at 10 mg/kg/day is 33%.

Question: And the survival at 15 mg/kg/day (Staphylococcus aureus [32])?
Answer: Its survival at 15 mg/kg/day is 67%.

Question: And the FC (Staphylococcus aureus [33])?
Answer: The FC was 0.2.

Question: What about the FC (Staphylococcus aureus [34]) of the same compound?
Answer: The FC was 0.8.

Question: What about the FC (Staphylococcus aureus [35]) of the same compound?
Answer: The FC was 1.7.

Question: What about the FC (Staphylococcus aureus [36]) of the same compound?
Answer: Its FC is 0.05.

Question: What about the FC (Staphylococcus aureus [37]) of the same compound?
Answer: The FC was 0.9.

Question: And the FC (Staphylococcus aureus [38])?
Answer: The FC was 2.8.

Question: And the Survival (Staphylococcus aureus [39])?
Answer: Its Survival is “Dose-dependent effect”.

Question: What about the Activity (Staphylococcus aureus [40]) of the same compound?
Answer: The Activity was “Dose-dependent effect”.

Question: What about the Activity (Staphylococcus aureus [9]) of the same compound?
Answer: The Activity was “inactive”.

Question: And the Activity (Streptococcus pneumoniae [10])?
Answer: The Activity was “inactive”.

Question: What about the Activity (Enterococcus faecium [11]) of the same compound?
Answer: The Activity was “inactive”.

Question: And the Activity (Escherichia coli [12])?
Answer: The Activity was “inactive”.

Question: What about the Activity (Pseudomonas aeruginosa [13]) of the same compound?
Answer: Its Activity is “inactive”.
